# In the library only some 3.2% were active in any assay of this set; here they are far more common.
# rCAG RNA binder – r(CAG) repeat RNA binding; hit rate 1.3% among 370,000; TO-PRO-1 dye displacement fluorescence; AID 651821; inhibition, % at 3 µM;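 active = inhibition above the plate cutoff, the mean of all test compounds on that plate plus 3 SD, cut at about 35% in these data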;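 also: 0% = DMSO alone and 100% = 100 µM mitoxantrone as full dye displacement; higher means more dye released from RNA so lower well fluorescence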
# LEDGF integ inh – blocks HIV-1 LEDGF/p75-dependent DNA integration; TR-FRET IN-LEDGF/p75 DNA integration, Eu/Cy5; hit rate 0.64% among 370,000; inhibition, % at 3.7 µM; AID 743269;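 active = inhibition above the screen-wide mean plus 3 SD, cut at about 13% in these data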;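 also: signal is the Cy5 over europium emission ratio at 671 and 618 nm; 0% = plate median of compound wells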
# DAGLB inhibitor – blocks human DAGLB lipase activity | HEK293T DAGLB membrane lysate, EnzChek fluorogenic substrate | AID 504411 | inhibition, % at 5.17 µM | hit rate 0.059% among 340,000; in the data active = inhibition above about 34%;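 also: 0% = enzyme with vehicle and 100% = wells lacking enzyme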
# Target sequence (Q8NCG7 whole entry, looked up): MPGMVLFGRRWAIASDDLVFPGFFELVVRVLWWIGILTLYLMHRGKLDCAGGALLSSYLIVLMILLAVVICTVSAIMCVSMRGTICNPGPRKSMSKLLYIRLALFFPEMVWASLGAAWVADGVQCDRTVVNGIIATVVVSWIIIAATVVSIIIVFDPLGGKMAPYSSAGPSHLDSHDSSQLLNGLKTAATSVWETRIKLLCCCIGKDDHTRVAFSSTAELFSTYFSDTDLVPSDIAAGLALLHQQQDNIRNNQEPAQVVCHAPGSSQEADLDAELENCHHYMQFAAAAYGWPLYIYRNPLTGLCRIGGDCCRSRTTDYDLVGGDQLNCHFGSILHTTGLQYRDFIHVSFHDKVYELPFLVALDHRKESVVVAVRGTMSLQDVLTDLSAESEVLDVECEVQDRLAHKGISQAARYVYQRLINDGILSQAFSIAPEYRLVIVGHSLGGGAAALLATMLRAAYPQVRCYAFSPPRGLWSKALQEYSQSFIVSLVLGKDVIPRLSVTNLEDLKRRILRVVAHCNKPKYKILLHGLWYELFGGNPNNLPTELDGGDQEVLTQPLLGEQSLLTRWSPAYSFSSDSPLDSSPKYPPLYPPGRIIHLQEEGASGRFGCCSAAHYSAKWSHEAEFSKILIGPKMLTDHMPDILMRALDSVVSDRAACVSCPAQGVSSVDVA
# HTRA1 inhibitor – inhibitors of human serine peptidase HTRA1 | hit rate 0.5% among 340,000 | AID 504803 | recombinant HTRA1, FP-rhodamine activity-based probe, fluorescence polarization | inhibition, % at 5.96 µM; in the data active = inhibition above about 36%;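 also: 0% = enzyme with DMSO and 100% = wells lacking enzyme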
# ABHD4 inh – inhibitors of mouse ABHD4; Q8VD66; purified mABHD4, FP-Rh probe fluorescence polarization; inhibition, % at 8.92 µM; hit rate 0.54% among 370,000; AID 720543;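 active = inhibition exceeding the mean over every tested compound plus 3 SD, cut at about 30% in these data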;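 also: 0% = plate median of compound wells and 100% = S159A mutant with DMSO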
#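 Assay system: Wild-type mouse ABHD4 protein | Medium: HEPES pH 7.0 buffer, 150 mM NaCl, 0.01% Pluronic F-127 | Incubation: Enzyme–compound pre-incubation 45 min, then probe 60 min, both 25 °C | Technique: Fluorescence polarization with parallel and perpendicular emission, 525/598 nm | Evaluation: % inhibition of FP-Rh probe binding versus controls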
# PRMT1 FP inh – PRMT1 (human) inhibition, primary screen; Q99873; recombinant PRMT1, activity-based probe fluorescence polarization; inhibition, % at 2.79 µM; hit rate 1.3% among 370,000; AID 652257;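 active = inhibition above about 21% made by adding two undisclosed values, limit read from the data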
# DAGLB inh conf – DAGLB (human) inhibition, confirmation screen | hit rate 73% among 190 | inhibition, % at 5.17 µM | AID 504445 | shares compounds with DAGLB inhibitor | HEK293T DAGLB membrane lysate, EnzChek fluorogenic substrate;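 active = mean inhibition over triplicate wells above a set limit taken from the primary lipase screen, cut at about 34% in these data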;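 also: 0% = DAGLB with DMSO and 100% = wells lacking DAGLB enzyme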
# HTRA1 conf – HTRA1 (human) inhibition, confirmation; recombinant HTRA1, FP-rhodamine activity-based probe, fluorescence polarization; inhibition, % at 5.96 µM; hit rate 66% among 1,600; shares compounds with HTRA1 inhibitor;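 active = mean inhibition over three repeats above a set limit taken from the earlier primary screen, cut at about 37% in these data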;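 also: 0% = HTRA1 with DMSO and 100% = wells lacking HTRA1; inhibitors block probe binding so polarization drops and inhibition rises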
# rCAG binder conf – r(CAG) RNA repeat binding, confirmation; TO-PRO-1 dye displacement fluorescence; AID 652065; shares compounds with rCAG RNA binder; inhibition, % at 3 µM; hit rate 70% among 4,300;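 active = inhibition above a per-plate cutoff, the mean inhibition of sample wells plus 3 SD, cut at about 35% in these data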;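 also: loss of TO-PRO-1 fluorescence as compound displaces dye from 1x1 AA loop RNA; 0% = DMSO only wells and 100% = 100 µM mitoxantrone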
# DNA CAG counter – DNA CAG dye complex inhibition counter-screen | shares compounds with rCAG RNA binder | d(CAG) DNA oligo TO-PRO-1 dye displacement, fluorescence | inhibition, % at 3 µM | hit rate 94% among 4,300;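 active = inhibition above its plate's cutoff, the mean test-well inhibition plus 3 SD, cut at about 4.8% in these data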;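 also: 0% = DNA dye mix with DMSO and 100% = 100 µM mitoxantrone; hits displace the dye from DNA and so lower well fluorescence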
# * marks the source's active call; other numbers are inactive results; nt = no result shown; ! = not confirmed by another sample.
SMILES,rCAG RNA binder,LEDGF integ inh,DAGLB inhibitor,HTRA1 inhibitor,ABHD4 inh,PRMT1 FP inh,DAGLB inh conf,others
O=C1/C(=C\c2ccco2)SC(=S)N1c1ccc(O)cc1,16,11,-56,-1,13,14,nt,
CC1(C)CC(=O)C2=C(C1)c1c(ccc3ccccc13)NC2c1cc([N+](=O)[O-])cc([N+](=O)[O-])c1O (stereo unspecified),93*,-8,42*,-15,25,8,39*,rCAG binder conf=89*;DNA CAG counter=64*
CCOc1ccc2c(c1)-c1c(ssc1=S)C(C)(C)N2,nt,nt,39*,46*,nt,nt,35*,HTRA1 conf=61*
Cc1ccc(NC2=C(Cl)C(=O)OC2OC(=O)c2ccco2)c(C)c1 (stereo unspecified),-1,0,36*,0,5,3,33,
Nc1nc(-c2ccccc2)c(N=Nc2ccc(Cl)cc2)s1,10,-1,51*,12,3,6,84*,
c1ccc(N=NC2=NN(c3ccccc3)CS2)cc1,7,-1,41*,27,16,2,55*,
CCCCNc1c(-c2ccc(-c3cccc(Cl)c3)cc2)nc2ccc(Cl)cn12,5,1,0,-4,26,1,nt,
CCOC(=O)c1c(NC(=O)C2CC(Cl)=CCC2C(=O)O)sc2c1CCCCC2 (stereo unspecified),nt,nt,17,-22,nt,nt,nt,
CCCNC(=O)c1ccc2snnc2c1,4,-4,1,-3,-2,9,nt,
COc1cccc(C(=O)Nc2cccc(C(=O)NC3=NN(c4c(Cl)cc(Cl)cc4Cl)C(=O)C3)c2)c1,56*,4,36*,-9,-24,3,17,rCAG binder conf=48*;DNA CAG counter=17*
O=C(Nc1cccc(C(F)(F)F)c1)c1cccc(NS(=O)(=O)c2ccc(O)c(C(=O)O)c2)c1,79*,2,41*,-104,-48,-3,29,rCAG binder conf=62*;DNA CAG counter=24*
Cc1ccc(NNC2CC(=O)N(c3cccc(Cl)c3)C2=O)cc1 (stereo unspecified),25,6,-3,-16,0,9,nt,
Cc1ccc(Cl)cc1NC1=C/C(=N\S(=O)(=O)c2cccs2)c2ccccc2C1=O,9,10,43*,40*!,22,0,46*,
Cc1ccc2nc(-c3ccc(C#N)cc3)c(Cc3ccccc3)n2c1,6,1,nt,nt,-9,4,nt,
Cc1cc(NS(=O)(=O)c2ccc(NC(=O)COc3ccccc3[N+](=O)[O-])cc2)no1,33,7,2,-7,-2,3,nt,
CCN1C(=O)/C(=C\C=C\c2ccccc2[N+](=O)[O-])SC1=S,3,2,-1,-1,5,0,nt,
CC(=O)c1c(C)oc2ccc(NS(=O)(=O)c3ccc(O)c(C(=O)O)c3)cc12,19,1,57*,-5,1,7,53*,
Cc1ccc(NS(=O)(=O)c2ccc(NS(=O)(=O)c3cccs3)cc2)cc1,32,4,3,-5,0,-2,nt,
O=C1C2C3C=CC(C3)C2C(=O)N1CNc1ccccn1 (stereo unspecified),0,-1,-3,1,0,-2,nt,
COc1ccc(C=NNc2ccc(S(=O)(=O)Nc3ccccc3C(=O)O)cc2[N+](=O)[O-])c(OC)c1,nt,nt,43*,47*,nt,nt,43*,HTRA1 conf=39*
CCN(CC)S(=O)(=O)c1ccc(NC(=O)CCN2C(=O)C3CC=CCC3C2=O)cc1 (stereo unspecified),8,-1,0,7,3,1,nt,
O=C(CSc1nc2ccccc2o1)N1CCCC1,0,0,49*,1,1,0,1,
COc1cc(C2OC(=O)c3ccccc3S2)cc(OC)c1OC (stereo unspecified),7,1,0,4,0,5,nt,
O=[N+]([O-])c1ccc(/C=N/Nc2ccc3ccccc3c2)o1,31,1,48*,37*,0,11,63*,HTRA1 conf=16
CCc1ccc(S(=O)(=O)/N=C2\C=C(Nc3ccc(O)cc3)C(=O)c3ccccc32)cc1,nt,nt,40*,78*,nt,nt,51*,HTRA1 conf=80*
SMILES,rCAG RNA binder,LEDGF integ inh,DAGLB inhibitor,HTRA1 inhibitor,ABHD4 inh,PRMT1 FP inh,DAGLB inh conf,others
O=c1nc(/C=C/c2ccc(O)c(O)c2)oc2ccccc12,nt,nt,3,72*,nt,nt,nt,HTRA1 conf=76*
COc1cc([N+](=O)[O-])cc(/C=C2/SC(=S)N(Cc3ccccc3)C2=O)c1O,79*,2,40*,-80,-157,21*,48*,rCAG binder conf=95*;DNA CAG counter=85*
CCCOCC1CC(CCc2nc(=S)[nH][nH]2)C(=O)O1 (stereo unspecified),-1,3,-2,8,-4,13,nt,
CCOc1ccc(S(=O)(=O)NCc2cccnc2)cc1,0,7,-1,9,3,-3,nt,
O=C(NN=C1CCCC1)c1sc2ccccc2c1Cl,6,4,-7,5,6,0,nt,
O=C(NC(C(=O)N/N=C/c1c2ccccc2cc2ccccc12)c1n[nH]c(=O)c2ccccc12)c1ccccc1 (stereo unspecified),20,0,40*,40*,-16,1,38*,HTRA1 conf=-72
Cc1ccc2ncc([N+](=O)[O-])n2c1,-2,-3,1,3,-16,5,nt,
Cc1ccc(C2C(/C=C3/SC(=S)NC3=O)=C(c3cccs3)Oc3ccccc32)cc1 (stereo unspecified),80*,3,39*,-89,-44,0,44*,rCAG binder conf=83*;DNA CAG counter=51*
Cc1cc(C)c(S(=O)(=O)/N=C2\C=C(Nc3ccc(C(=O)O)cc3)C(=O)c3ccccc32)c(C)c1,85*,43*,36*,60*,71*,14,39*,HTRA1 conf=52*;rCAG binder conf=81*;DNA CAG counter=50*
Fc1ccc(Nc2nc3ccccc3s2)cc1,-1,2,-2,-5,5,3,nt,
CC(=O)Nc1ccc(C(=O)OCC(=O)N2CCCC2=O)cc1,0,1,0,-1,4,-5,nt,
